# Laboratory results from publication PMC2864799 (Assay and drug development technologies, 2010).
# Assays:
# Type in all cases: biochemical
# hGST M1-1 = target: T1, hGST M1-1 (Homo sapiens, UniProt P09488); experiment: 1,536-well luminescence GST inhibition assay, hGST M1-1; conditions: for IC50: 5 nM hGST M1-1, 10 μM PBI 3773, 40 min
# T1 sequence (P09488 2-218 limits assumed): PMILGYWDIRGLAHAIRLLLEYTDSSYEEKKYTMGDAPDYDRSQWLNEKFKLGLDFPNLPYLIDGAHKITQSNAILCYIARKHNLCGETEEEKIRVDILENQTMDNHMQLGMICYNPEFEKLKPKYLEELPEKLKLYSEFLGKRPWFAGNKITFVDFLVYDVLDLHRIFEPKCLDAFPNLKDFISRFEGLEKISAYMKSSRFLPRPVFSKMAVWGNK
# Summary of the method: (§1)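 GST at 5 nM (hGST P1-1 125 nM) with GSH in 50 mM HEPES pH 7.5, 0.01% Tween-20. Pin-added test compound (1:2 16-point or 1:3 8-point series), 10 or 15 min RT. Substrate: PBI 1155 20 μM (S. japonicum), PBI 3773 10 μM (A1-1, M1-1, A4-4), PBI 1158 100 μM (P1-1). Reaction 40 min (P1-1 60 min) RT, then luciferase detection reagent and luminescence read. Percent inhibition from median catalyzed and no-enzyme controls; duplicate wells; curve-fitted IC50.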
# [1] = system: GSTs (hGST A1-1, mGST A4-4, hGST M1-1, hGST P1-1, S. japonicum GST); experiment: 1,536-well luminescence GST inhibition assay, all GSTs tested
# Summary of the method: as §1
# S. japonicum GST = S. japonicum GST (Schistosoma japonicum, UniProt P08515); experiment: 1,536-well luminescence GST inhibition assay, S. japonicum GST
# Chain of S. japonicum GST (P08515 whole entry): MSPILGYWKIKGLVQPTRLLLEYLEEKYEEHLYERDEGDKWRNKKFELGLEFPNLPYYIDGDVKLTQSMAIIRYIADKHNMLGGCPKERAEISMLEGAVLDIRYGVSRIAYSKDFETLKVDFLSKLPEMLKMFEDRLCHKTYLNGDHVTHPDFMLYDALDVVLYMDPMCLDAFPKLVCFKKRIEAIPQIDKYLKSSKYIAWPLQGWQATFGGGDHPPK
# Summary of the method: as §1
# hGST P1-1 = hGST P1-1 (Homo sapiens, UniProt P09211); experiment: 1,536-well luminescence GST inhibition assay, hGST P1-1
# Chain of hGST P1-1 (P09211 2-210 limits assumed): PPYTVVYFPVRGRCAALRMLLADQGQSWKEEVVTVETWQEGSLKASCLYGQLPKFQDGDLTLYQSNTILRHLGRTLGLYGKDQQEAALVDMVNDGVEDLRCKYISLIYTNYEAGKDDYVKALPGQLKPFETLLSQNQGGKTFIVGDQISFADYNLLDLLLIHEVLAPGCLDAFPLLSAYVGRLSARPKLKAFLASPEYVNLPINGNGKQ
# Summary of the method: as §1
smiles,measurement,setting,value
NC(CCC(=O)NC(CSc1ccc(C(=O)OCCOCCOCCOCCOC(=O)c2ccc(SCC(NC(=O)CCC(N)C(=O)O)C(=O)NCC(=O)O)c([N+](=O)[O-])c2)cc1[N+](=O)[O-])C(=O)NCC(=O)O)C(=O)O (stereo not shown) [Bis-(NB-GS)],IC50,hGST M1-1,0.191 µM
same,fold difference in IC50 (NBD-GS vs Bis-(NB-GS)),hGST M1-1; hGST M1-1,~ 130 fold
"O=[N+]([O-])c1ccc(Cl)c([N+](=O)[O-])c1 [CDNB, 1-chloro-2,4-dinitrobenzene]",inhibition (in words),[1]; top concentrations tested near 100 μM,partial inhibition only at the top concentrations tested
O=[N+]([O-])c1ccc(SCCCCCCCCO)c2nonc12 [NBD-8-OH],inhibitory activity (in words),[1]; against the GSTs tested,single-digit micromolar or better
NC(CCC(=O)NC(CSc1ccc([N+](=O)[O-])c2nonc12)C(=O)NCC(=O)O)C(=O)O (stereo not shown) [NBD-GS],IC50,hGST M1-1,24.4 µM
Nc1c(S(=O)(=O)O)cc(Nc2ccc(Nc3nc(Cl)nc(Nc4cccc(S(=O)(=O)O)c4)n3)c(S(=O)(=O)O)c2)c2c1C(=O)c1ccccc1C2=O [Reactive Blue 2],onset of luminescence decrease relative to IC50,hGST M1-1; hGST M1-1,8 fold
same,IC50,S. japonicum GST,63 nM
same,onset of luminescence quenching relative to IC50,S. japonicum GST; S. japonicum GST,several hundred times greater
same,onset of luminescence quenching relative to IC50,hGST P1-1; hGST P1-1,approximately 60 fold
O=C1OC(c2ccc(O)c(S(=O)(=O)O)c2)(c2ccc(O)c(S(=O)(=O)O)c2)c2c(Br)c(Br)c(Br)c(Br)c21 [bromosulfalein],inhibition (in words),"hGST P1-1; 125 nM hGST P1-1, 100 μM PBI 1158, 60 min",lack of inhibition
